{
  "source": "ChEMBL document CHEMBL5357024",
  "about": "“MDM2 Antagonist Idasanutlin Reduces HDAC1/2 Abundance and Corepressor Partners but Not HDAC3” (ACS Med Chem Lett, 2024)",
  "key": {"HCT-116": {"tested_on": "HCT-116", "test": "Effect on histone H3 lysine K56 acetylation in human HCT-116 cells assessed as increase in H3K56ac level at 0.1 to 10 uM by Western blot analysis", "format": "functional, cell-based", "conditions": "dose 0.1-10 µM", "outline": "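HCT116 cells (DMEM, 10% FBS, glutamine/pen/strep, 37 °C, 5% CO2) seeded 24 h, then treated with DMSO or compound in fresh medium. Pellets after lysis were acid-extracted with 0.4 N H2SO4 at 4 °C overnight. Acid histone extract run on 4–12% bis-Tris gels, transferred to nitrocellulose and probed for H3K56ac. IRDye secondaries with infrared imaging.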"}, "[1]": {"molecular_target": "T1, E3 ubiquitin-protein ligase Mdm2/Histone deacetylase 1 (Homo sapiens) (UniProt Q00987+Q13547)", "T1 sequence (Q00987 whole entry, looked up)": "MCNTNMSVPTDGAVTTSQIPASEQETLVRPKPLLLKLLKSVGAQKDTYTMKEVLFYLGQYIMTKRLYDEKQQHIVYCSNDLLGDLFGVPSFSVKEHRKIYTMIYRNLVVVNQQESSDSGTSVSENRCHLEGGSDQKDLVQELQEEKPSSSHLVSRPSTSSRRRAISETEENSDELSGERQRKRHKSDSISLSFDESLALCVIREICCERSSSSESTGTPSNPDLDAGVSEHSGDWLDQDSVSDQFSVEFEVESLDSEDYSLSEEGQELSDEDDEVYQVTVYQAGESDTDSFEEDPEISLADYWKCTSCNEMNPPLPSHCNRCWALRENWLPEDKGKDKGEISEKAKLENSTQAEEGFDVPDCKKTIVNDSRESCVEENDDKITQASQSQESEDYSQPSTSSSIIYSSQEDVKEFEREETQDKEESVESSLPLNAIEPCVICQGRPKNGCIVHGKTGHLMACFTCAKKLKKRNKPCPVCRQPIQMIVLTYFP", "T1 sequence (Q13547 whole entry, looked up)": "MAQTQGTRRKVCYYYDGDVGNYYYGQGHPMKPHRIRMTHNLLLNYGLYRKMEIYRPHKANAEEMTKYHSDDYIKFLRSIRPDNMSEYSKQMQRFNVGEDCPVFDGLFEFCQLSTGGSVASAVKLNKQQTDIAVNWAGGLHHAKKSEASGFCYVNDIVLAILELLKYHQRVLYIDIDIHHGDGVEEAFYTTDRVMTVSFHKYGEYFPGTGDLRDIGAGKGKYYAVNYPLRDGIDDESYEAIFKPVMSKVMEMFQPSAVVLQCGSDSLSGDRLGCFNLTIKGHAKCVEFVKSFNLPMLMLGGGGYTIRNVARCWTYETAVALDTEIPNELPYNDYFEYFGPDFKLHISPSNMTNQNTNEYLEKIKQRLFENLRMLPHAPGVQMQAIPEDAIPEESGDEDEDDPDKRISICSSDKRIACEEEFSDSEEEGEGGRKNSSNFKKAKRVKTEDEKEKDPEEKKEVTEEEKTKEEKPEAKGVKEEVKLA", "test": "PROTAC activity at MDM2/HDAC1 in human HCT-116 cells assessed as decrease in HDAC1 abundance by measuring remaining activity at 0.1 uM measured after 24 hrs by Western blot analysis (reference value: 100%)", "format": "cell-based", "outline": "(§1)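 HCT116 cells seeded in six-well plates for 24 h, then exposed 24 h to compound (0.01–10 μM) or DMSO in fresh medium. Lysis in Tris-HCl/NaCl/NP-40/Triton X-100 with protease inhibitor. Bradford-normalised 30 μg protein per lane. Quantitative Western blot used specific HDAC1, HDAC2, HDAC3, LSD1 or Sin3a antibodies with IRDye secondaries. Abundance compared with DMSO, n = 2 replicates.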"}, "[2]": {"molecular_target": "T1, E3 ubiquitin-protein ligase Mdm2/Histone deacetylase 1 (Homo sapiens)", "test": "PROTAC activity at MDM2/HDAC1 in human HCT-116 cells assessed as decrease in HDAC1 abundance by measuring remaining activity at 5 uM measured after 24 hrs by Western blot analysis (reference value: 100%)", "format": "cell-based", "outline": "as §1"}, "[3]": {"molecular_target": "T2, E3 ubiquitin-protein ligase Mdm2/Histone deacetylase 2 (Homo sapiens) (UniProt Q00987+Q92769)", "T2 sequence (Q00987 whole entry, looked up)": "as the sequence (Q00987 whole entry, looked up) above", "T2 sequence (Q92769 whole entry, looked up)": "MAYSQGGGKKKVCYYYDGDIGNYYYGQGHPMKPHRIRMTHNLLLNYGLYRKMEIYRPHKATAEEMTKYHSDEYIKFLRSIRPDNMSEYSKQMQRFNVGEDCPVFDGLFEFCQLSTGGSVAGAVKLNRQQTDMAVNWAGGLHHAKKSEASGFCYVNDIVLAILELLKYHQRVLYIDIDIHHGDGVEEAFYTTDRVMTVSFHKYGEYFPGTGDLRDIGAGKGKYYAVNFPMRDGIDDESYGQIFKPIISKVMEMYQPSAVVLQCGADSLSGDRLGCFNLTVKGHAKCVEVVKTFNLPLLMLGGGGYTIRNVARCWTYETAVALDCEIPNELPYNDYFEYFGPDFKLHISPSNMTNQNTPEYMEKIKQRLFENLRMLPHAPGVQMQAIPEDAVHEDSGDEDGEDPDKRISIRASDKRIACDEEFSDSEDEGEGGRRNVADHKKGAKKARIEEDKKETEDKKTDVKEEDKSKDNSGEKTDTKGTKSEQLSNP", "test": "PROTAC activity at MDM2/HDAC2 in human HCT-116 cells assessed as decrease in HDAC2 abundance by measuring remaining activity at 0.5 uM measured after 24 hrs by Western blot analysis (reference value: 100%)", "format": "cell-based", "outline": "as §1"}, "[4]": {"molecular_target": "T2, E3 ubiquitin-protein ligase Mdm2/Histone deacetylase 2 (Homo sapiens)", "test": "PROTAC activity at MDM2/HDAC2 in human HCT-116 cells assessed as decrease in HDAC2 abundance by measuring remaining activity at 2.5 uM measured after 24 hrs by Western blot analysis (reference value: 100%)", "format": "cell-based", "outline": "as §1"}, "[5]": {"molecular_target": "E3 ubiquitin-protein ligase Mdm2/Histone deacetylase 3 (Homo sapiens) (UniProt Q00987+O15379)", "sequence (O15379 whole entry, looked up)": "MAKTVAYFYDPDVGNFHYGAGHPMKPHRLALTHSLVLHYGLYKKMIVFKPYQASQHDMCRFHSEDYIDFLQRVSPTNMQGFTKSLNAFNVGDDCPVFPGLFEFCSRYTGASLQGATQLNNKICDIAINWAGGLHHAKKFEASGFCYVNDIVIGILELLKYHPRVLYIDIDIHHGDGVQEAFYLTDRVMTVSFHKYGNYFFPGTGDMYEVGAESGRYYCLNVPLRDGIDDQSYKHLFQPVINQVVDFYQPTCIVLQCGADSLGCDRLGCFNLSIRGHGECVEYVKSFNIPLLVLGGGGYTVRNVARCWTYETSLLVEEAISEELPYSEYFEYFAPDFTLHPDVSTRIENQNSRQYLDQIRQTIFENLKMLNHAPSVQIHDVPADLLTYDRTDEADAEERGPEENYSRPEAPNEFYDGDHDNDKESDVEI", "sequence (Q00987 whole entry, looked up)": "as the sequence (Q00987 whole entry, looked up) above", "test": "PROTAC activity at MDM2/HDAC3 in human HCT-116 cells assessed as reduction in HDAC3 abundance by measuring remaining activity at 5 uM measured after 24 hrs by Western blot analysis", "format": "cell-based", "outline": "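HCT116 cells in DMEM with 10% FBS and glutamine/penicillin/streptomycin at 37 °C, 5% CO2. Seeded 4 × 10^5 cells/well, after 24 h treated 24 h with DMSO or compound in fresh medium. Lysed in Tris-HCl/NaCl/NP-40/Triton X-100 buffer with protease inhibitor, Bradford-quantified, 30 μg protein per lane. Quantitative Western blot with specific HDAC1/2/3 antibodies, IRDye secondaries, infrared imaging, versus DMSO. n = 2 replicates.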"}, "[6]": {"molecular_target": "T3, Paired amphipathic helix protein Sin3a (Homo sapiens) (UniProt Q96ST3)", "T3 sequence (whole entry)": "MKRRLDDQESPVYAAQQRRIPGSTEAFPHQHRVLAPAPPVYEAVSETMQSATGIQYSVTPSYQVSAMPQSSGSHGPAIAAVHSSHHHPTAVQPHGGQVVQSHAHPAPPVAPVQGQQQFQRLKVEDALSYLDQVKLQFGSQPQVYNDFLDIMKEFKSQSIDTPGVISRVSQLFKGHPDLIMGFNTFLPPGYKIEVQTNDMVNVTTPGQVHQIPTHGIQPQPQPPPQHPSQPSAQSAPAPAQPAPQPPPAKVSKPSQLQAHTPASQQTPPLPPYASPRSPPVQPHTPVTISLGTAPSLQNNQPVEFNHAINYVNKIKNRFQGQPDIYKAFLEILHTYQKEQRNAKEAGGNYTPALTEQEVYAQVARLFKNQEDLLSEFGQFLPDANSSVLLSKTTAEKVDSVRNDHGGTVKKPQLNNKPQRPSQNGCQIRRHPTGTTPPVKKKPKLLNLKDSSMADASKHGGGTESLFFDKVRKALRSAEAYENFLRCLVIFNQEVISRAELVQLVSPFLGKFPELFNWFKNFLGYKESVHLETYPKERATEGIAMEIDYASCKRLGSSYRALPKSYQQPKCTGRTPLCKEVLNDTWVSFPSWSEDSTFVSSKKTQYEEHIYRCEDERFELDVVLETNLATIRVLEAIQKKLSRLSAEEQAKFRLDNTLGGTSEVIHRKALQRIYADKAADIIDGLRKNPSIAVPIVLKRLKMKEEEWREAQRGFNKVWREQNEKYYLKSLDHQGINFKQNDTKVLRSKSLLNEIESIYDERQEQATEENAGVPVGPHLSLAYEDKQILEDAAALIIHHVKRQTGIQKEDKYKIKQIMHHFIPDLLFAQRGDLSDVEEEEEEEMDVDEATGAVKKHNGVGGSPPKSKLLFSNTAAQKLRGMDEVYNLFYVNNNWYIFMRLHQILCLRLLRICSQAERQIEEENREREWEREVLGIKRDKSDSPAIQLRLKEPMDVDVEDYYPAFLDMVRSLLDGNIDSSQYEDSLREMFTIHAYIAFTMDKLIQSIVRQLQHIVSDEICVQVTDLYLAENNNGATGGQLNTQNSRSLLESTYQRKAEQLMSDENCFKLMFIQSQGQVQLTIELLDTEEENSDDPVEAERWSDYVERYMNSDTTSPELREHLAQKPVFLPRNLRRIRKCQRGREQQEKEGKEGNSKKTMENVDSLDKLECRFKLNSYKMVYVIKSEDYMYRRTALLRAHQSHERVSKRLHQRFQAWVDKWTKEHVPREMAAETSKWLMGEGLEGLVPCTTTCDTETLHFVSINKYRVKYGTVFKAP", "test": "Induction of SIN3A degradation in human HCT-116 cells assessed as reduction in SIN3A abundance by measuring remaining activity at 0.05 uM measured after 24 hrs by Western blot analysis (reference value: 100%)", "format": "cell-based", "outline": "as §1"}, "[7]": {"molecular_target": "T3, Paired amphipathic helix protein Sin3a (Homo sapiens)", "test": "Induction of SIN3A degradation in human HCT-116 cells assessed as reduction in SIN3A abundance by measuring remaining activity at 0.25 uM measured after 24 hrs by Western blot analysis (reference value: 100%)", "format": "cell-based", "outline": "as §1"}, "[8]": {"molecular_target": "T3, Paired amphipathic helix protein Sin3a (Homo sapiens)", "test": "Induction of SIN3A degradation in human HCT-116 cells assessed as reduction in SIN3A abundance by measuring remaining activity at 1 uM measured after 24 hrs by Western blot analysis (reference value: 100%)", "format": "cell-based", "outline": "as §1"}, "[9]": {"molecular_target": "Lysine-specific histone demethylase 1A (Homo sapiens) (UniProt O60341)", "test": "Induction of LSD1 degradation in human HCT-116 cells assessed as reduction in LSD1 abundance by measuring remaining activity at 0.05 uM measured after 24 hrs by Western blot analysis (reference value: 100%)", "format": "cell-based", "outline": "as §1"}, "[10]": {"molecular_target": "Lysine-specific histone demethylase 1A (Homo sapiens) (UniProt O60341)", "test": "Induction of LSD1 degradation in human HCT-116 cells assessed as reduction in LSD1 abundance by measuring remaining activity at 0.1 uM measured after 24 hrs by Western blot analysis (reference value: 100%)", "format": "cell-based", "outline": "as §1"}},
  "note": "Active and inactive are the calls of the source. The rule behind the calls is not given here.",
  "data": [
    {"smiles": "COc1cc(C(=O)NCCOCCOCCOCCOCCC(=O)Nc2ccc(C(=O)Nc3ccccc3N)cc2)ccc1NC(=O)[C@@H]1N[C@@H](CC(C)(C)C)[C@](C#N)(c2ccc(Cl)cc2F)[C@H]1c1cccc(Cl)c1F", "values": [
      {"measurement": "Activity", "setting": "HCT-116", "value": "inactive"},
      {"measurement": "Activity", "setting": "[1]", "value": 84, "unit": "%"},
      {"measurement": "Activity", "setting": "[2]", "value": 41, "unit": "%"},
      {"measurement": "Activity", "setting": "[3]", "value": 89, "unit": "%"},
      {"measurement": "Activity", "setting": "[4]", "value": 72, "unit": "%"},
      {"measurement": "Activity", "setting": "[5]", "value": 105, "unit": "%"},
      {"measurement": "Activity", "setting": "[6]", "value": 103, "unit": "%"},
      {"measurement": "Activity", "setting": "[7]", "value": 92, "unit": "%"},
      {"measurement": "Activity", "setting": "[8]", "value": 70, "unit": "%"},
      {"measurement": "Activity", "setting": "[9]", "value": 95, "unit": "%"},
      {"measurement": "Activity", "setting": "[10]", "value": 104, "unit": "%"}
    ]}
  ]
}
